# In the library only some 2.3% were active in any assay of this set; here they are far more common.
# LGR2 antag: blocks bursicon-induced cAMP signaling via Drosophila LGR2. HEK293 LGR2, CRE-luciferase, bursicon-stimulated, 4 h. inhibition, % at 9.99 µM. actives 0.35% (n = 380,000). AID 720647;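 active means drop in luminescence signal, shown as inhibition above about 50% in the replicate tests, limit read from the data, passing the limit was not always enough; inconclusive means probably only some replicates passing the limit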;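 further: agonist challenge used bursicon conditioned medium at about half maximal strength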
# XiGFP reactiv: reactivates the inactive X chromosome in mouse fibroblasts. XiGFP mouse fibroblasts, % GFP-positive cells imaging, 3 d; cells co-treated with 5-aza-dC sensitizer; scaled so ellipticine positive control = 100%. AID 743238. activation, % at 7.58 µM. actives 0.055% (n = 360,000);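 active means mean normalized replicate activation at least 10% and every replicate at or above 10%; inconclusive means only one of the two criteria met; inactive means mean below 10% and not all replicates reach 10%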;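 further: 0% = median of on-plate neutral control wells and 100% = ellipticine 6 µM median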
#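 Assay system: SV40-immortalized XiGFP fibroblast cells, line 68-5-11; buffer or medium: DMEM plus 5-aza-dC sensitizer; compound: one concentration, pinned; timing: compounds 3 days, fix/stain 15 min at room temperature; benchmarks: positive control ellipticine, 6 µM final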
# EWS-Fli block: blocks EWS/Fli oncoprotein-driven transcription. A673 NR0B1-luciferase reporter, viability-normalised. inhibition, % at 12.6 µM. actives 0.67% (n = 350,000);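 active means mean inhibition of at least 50% after viability correction, with every replicate also passing that limit; inconclusive means mean reaches 50% but only one of two replicates passes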;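 further: firefly luciferase signal divided by Alamar Blue viability fluorescence both relative to DMSO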
# TROY signal inh: inhibitors of TROY-dependent NF-kB signaling | Q293 LMP1-TROYcd NF-kB luciferase reporter, 4 h | inhibition, % at 10 µM | actives 0.98% (n = 360,000) | AID 1347056;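 active means compounds whose plate-normalised and pattern-corrected inhibition of the luciferase reporter signal at the single screening dose is 50% or more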
# TWEAK Fn14 block: blocks TWEAK-Fn14 interaction in a reporter cell assay; actives 2% (n = 360,000); inhibition, % at 10 µM; TWEAK-stimulated Fn14 reporter cells, luciferase luminescence, 8 h; in the data active means inhibition above about 50%
# FN deposit inh: fibronectin deposition inhibition | AH1F fibroblasts, Alexa488-fibronectin deposition fluorescence, overnight | inhibition, % at 12.6 µM | actives 0.086% (n = 350,000) | AID 743247;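 active means mean inhibition across replicates of 30% or more, regardless of how many single replicates reach that level; inconclusive means mean under 30% yet at least half of replicates reach 30%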;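 further: positive control wells lacked labelled fibronectin entirely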
#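 Test system: AH1F fibroblast monolayer depositing Alexa488-labelled fibronectin into matrix. Input: 10000 cells per well. Technique: fluorescence, ex 485 nm, em 525 nm. Buffer or medium: DMEM plus 2% serum, read in PBS. Timing: 1 h cell adhesion before compound, then overnight fibronectin incubation. Compound: single dose, pinned. Read-out basis: inhibition from reduced deposited-fibronectin fluorescence.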
# Starred values were filed as active, the others as inactive; ? = inconclusive; . = no result given.
SMILES,LGR2 antag,XiGFP reactiv,EWS-Fli block,TROY signal inh,TWEAK Fn14 block,FN deposit inh
O=C(C[C@H]1C[C@H](C(=O)N2CCCCC2)[C@@]2(CCc3ccccc3)c3[nH]c4ccc(Cl)cc4c3CCN2C1=O)NCCCn1ccnc1,3.3,-0.1,13.4,55.4*,32.2,-9.5
O=C(Nc1ccc(CN2CCOCC2)cc1)c1ccc(-c2cc(Cl)ccc2Cl)o1,.,.,.,50.9*,75.8*,-6.7
O=C(CCn1cnc(-c2ccccc2)c1-c1ccccc1)N/N=C/c1ccc(O)cc1,-10.6,0.4,-4.9,12.7,16.6,8.3
COc1ccc(NC(=O)N(C)C[C@@H]2OCCCC[C@@H](C)Oc3ccc(NS(=O)(=O)c4ccc(Cl)cc4)cc3C(=O)N([C@@H](C)CO)C[C@@H]2C)cc1,11.7,0.6,3.6,.,.,2.6
COc1ccc(OC)c2c1C(=O)C(Cl)=C(Cl)C2=O,89.7*,8.3,45.0,53.5*,93.6*,60.5*
O=C(C[C@H]1CC[C@H]2[C@@H](COC[C@H](O)CN2S(=O)(=O)c2ccccc2)O1)NCCN1CCCCC1,11.4,0.0,-1.7,.,.,15.3
Nc1nc(Sc2ccc(C(F)(F)F)cc2[N+](=O)[O-])n[nH]1,.,.,.,12.8,1.8,2.5
CC1CCN(CCC(=O)NN)CC1,11.4,0.0,2.5,7.3,17.1,-1.7
O=C(Oc1cncc(Cl)c1)c1ccco1,.,.,.,-1.6,-6.9,.
O=C(c1ccccc1)c1cc(Cl)ccc1N1C(=O)C=CC1=O,.,2.5,42.2,-7.5,4.5,50.3*
CNC(=O)C[C@H]1CC[C@H]2[C@@H](COc3ccc(NC(=O)Nc4c(C)noc4C)cc3C(=O)N2C)O1,10.8,0.1,-6.9,.,.,-8.6
CO[C@@H]1CN(C)C(=O)c2ccc(NC(=O)Nc3ccccc3F)cc2OC[C@@H](C)N(S(=O)(=O)CC(F)(F)F)C[C@H]1C,6.3,0.1,9.0,.,.,-1.9
CC(=O)N(C)C[C@H]1Oc2ncc(-c3ccc(C#N)cc3)cc2C(=O)N([C@@H](C)CO)C[C@@H]1C,-19.5,-0.7,-1.9,.,.,5.9
CC(=O)c1ccc(Sc2nnnn2-c2ccccc2)c([N+](=O)[O-])c1,75.6*,1.3,7.8,37.4,97.7*,-12.9
Cc1cccc(CS(=O)(=O)c2ncc(Cl)c(C(=O)NCc3ccccc3)n2)c1,-16.8,0.1,.,63.4*,97.4*,22.1
COc1ccc(C)cc1S(=O)(=O)n1c([N+](=O)[O-])cnc1C,-0.2,0.0,3.8,15.5,86.7*,7.1
Cc1noc(C)c1S(=O)(=O)Nc1ccc2c(c1)C(=O)N([C@@H](C)CO)C[C@H](C)[C@H](CN(C)S(=O)(=O)c1cccs1)OCCCC[C@H](C)O2,17.3,0.0,10.2,.,.,-6.0
COc1ccc(-c2cc(C(=O)N3CCCC3)no2)cc1,74.7*,0.3,42.0,58.6*,57.1*,-2.1
CCOC(=O)Cc1csc(NC(=S)NC(=O)c2cc(OC)c(OC)c(OC)c2)n1,2.5,1.1,1.6,16.6,4.6,-5.8
Cc1ccc(SC2=C(Sc3ccc(C)cc3)C(=O)c3ccccc3C2=O)cc1,-90.8,0.0,40.7,59.6*,47.4,0.6
CC(=O)c1ccc(Nc2cc(C)nc3ccc(C)cc23)cc1,62.2*,0.0,13.8,-28.0,-12.0,.
CCS(=O)(=O)N1CC2(CN(C(=O)c3cccnc3)C2)c2c(n(C)c3cc(OC)ccc23)[C@H]1CO,.,0.0,.,.,.,-5.0
O=S(=O)(N[C@H]1CC[C@H](CCn2cc(-c3cccnc3)nn2)O[C@H]1CO)c1ccc(F)cc1,8.4,-0.4,2.5,.,.,.
C[C@@H]1CCCCO[C@@H](CN(C)C(=O)c2ccncc2)[C@H](C)CN([C@H](C)CO)C(=O)c2cc(N(C)C)ccc2O1,6.5,0.1,3.8,.,.,.
O=C(O)c1c2c(nc3ccccc13)/C(=C/c1ccc(O)cc1)CC2,71.2*,0.3,19.9,50.7*,77.3*,2.7
SMILES,LGR2 antag,XiGFP reactiv,EWS-Fli block,TROY signal inh,TWEAK Fn14 block,FN deposit inh
Cc1occc1-c1n[nH]c(=S)n1-c1ccccc1,-2.8,0.0,14.2,-8.8,-4.2,-1.6
CCN1/C(=C/c2cc[n+](CCCS(=O)(=O)[O-])c3ccccc23)Sc2ccccc21,2.5,0.0,-11.7,7.7,17.8,6.0
COc1ccc(-c2cc(=O)c3cc(OC)ccc3o2)cc1,2.1,.,52.2*,6.9,64.5*,.
Cc1c(C(=O)N2CCN(Cc3ccc4c(c3)OCO4)CC2)sc2ncnc(N3CCN(c4ccccc4F)CC3)c12,20.0,0.0,11.9,49.8,87.9*,-6.3
Cc1ccc(C)n1-n1cnc2sc(-c3ccccc3)cc2c1=O,-0.4,.,.,-23.2,-16.2,.
CC(C)NC(=O)N(C)C[C@H]1OCCCC[C@@H](C)Oc2ccc(NS(=O)(=O)c3ccccc3)cc2C(=O)N([C@@H](C)CO)C[C@@H]1C,-0.5,-1.1,19.3,.,.,.
Fc1ccc(-c2nc3c4ccccc4ccn3c2Cc2cccc(F)c2)cc1,11.1,0.1,-6.5,.,.,2.2
C[C@H]1CN([C@@H](C)CO)C(=O)c2cc(-c3ccc(C#N)cc3)cnc2O[C@@H]1CN(C)C(=O)Nc1ccc(C(F)(F)F)cc1,-16.2,-0.3,7.3,.,.,-5.6
COc1ccc(-c2ccc3n(c2=O)C[C@@H]2[C@@H](CO)[C@H](C(=O)N4CCOCC4)[C@H]3N2C)cc1,-4.3,0.3,-1.5,.,.,.
c1ccc(Nc2ccnc(Nc3ccccc3)n2)cc1,-33.2,0.0,-90.6,19.9,55.5*,4.4
CCc1cc2c(SCC(=O)Nc3ccc(NC(C)=O)cc3)ncnc2s1,2.9,0.2,1.2,2.7,-17.7,2.6
COc1ccccc1-c1ccc(C2[C@@H]3CN(S(=O)(=O)c4ccc(C)cc4)C[C@H]2N3)cc1 (stereo partly specified),9.5,0.0,4.2,.,.,-11.8
COc1ccc(C(=O)Nn2c(SCc3ccc([N+](=O)[O-])cc3)nc3ccccc3c2=O)cc1,.,.,.,76.1*,72.6*,.
Cc1nc2c(C#N)c(C)[nH]n2c(=O)c1Cc1ccccc1,-1.1,.,11.7,30.6,64.2*,.
O[C@H]1C[C@H](c2ccc(Cl)cc2)N(Cc2cccs2)C[C@@H]1n1cc(-c2ccc(F)cc2)nn1,-0.2,0.5,14.9,-6.1,5.5,.
CC(C(=O)NC1CCCc2ccccc21)N1CCN(Cc2ccc3c(c2)OCO3)CC1 (stereo unspecified),.,.,.,58.1*,8.3,-5.2
O=C(COc1ccc2c(c1)CCC2)Nc1ccccn1,74.0*,0.3,-48.4,70.6*,96.7*,1.1
O=C(CCCSc1nc(-c2ccco2)cc(C(F)(F)F)n1)NCC1CCCO1 (stereo unspecified),.,.,.,.,70.5*,.
Nc1cccc2c1C(=O)N(C(=O)/C=C/c1ccc(F)cc1)C2=O,47.4,0.0,9.6,16.1,83.9*,3.0
